# Measurements reported in ChEMBL document CHEMBL4028856, “Discovery of Small Molecules Targeting the Synergy of Cardiac Transcription Factors GATA4 and NKX2-5” (J Med Chem, 2017).
# Activity calls are given as the source filed them. The rule behind the calls is not given here.
# Target: T1, GATA4/NKX2-5 (Rattus norvegicus) (UniProt P46152+O35767)
# Assay: Activation of GATA4/NKX2-5 interaction in neonatal rat ventricular cardiomyocytes assessed as increase in basal mRNA level of BNP at 20 uM after 24 hrs by real-time PCR analysis relative to control
# Conditions: not given
# Method in brief: (§1)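 Neonatal rat ventricular myocytes (2–4-day-old Sprague-Dawley or Wistar), preplated, seeded on 6-well plates, moved to complete serum-free medium next day and cultured 24 h. Compounds (10–100 μM) added 1 h before 100 nM endothelin-1 or none; ANP and BNP mRNA quantified by RT-PCR at 24 h, normalized to 18S RNA, relative to vehicle; mean ± SD, n = 3–6.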
row,SMILES,fold change (FC)
1,Cc1onc(-c2ccccc2)c1C(=O)N(C1=NC(C)CS1)c1ccc(Cl)cc1 (configuration not stated),6.4

# Target: T2, GATA4/NKX2-5 (Mus musculus) (UniProt Q08369+P42582)
# Assay: Activation of mouse GATA4/NKX2-5 transcriptional synergy expressed in African green monkey COS-1 cells measured after 30 hrs by dual luciferase reporter gene assay
# Assay type: cell-based
# Conditions: not given
# Method in brief: (§2)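 COS-1 cells co-transfected (Fugene 6, DNA:reagent 1:3) with p3xNKE-luc, Renilla pRL-TKd238 control, and pMT2-GATA4, pMT2-NKX2-5, both, or empty pMT2; DNA balanced with pMT2. Compounds added 6 h post-transfection in 0.1% DMSO, medium renewed at 24 h, lysis at 30 h. Dual-luciferase read-out, firefly/Renilla normalized to vehicle; duplicate wells.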
row,SMILES,Ka [µM]
1,Cc1onc(-c2ccccc2)c1C(=O)N(C1=NC(C)CS1)c1ccc(Cl)cc1 (configuration not stated),7

# Target: T2, GATA4/NKX2-5 (Mus musculus)
# Assay: Activation of mouse GATA4/NKX2-5 transcriptional synergy expressed in African green monkey COS-1 cells at 10 uM measured after 30 hrs by dual luciferase reporter gene assay
# Assay type: cell-based
# Conditions: not given
# Method in brief: as §2
row,SMILES,Activity
1,Cc1onc(-c2ccccc2)c1C(=O)N(C1=NC(C)CS1)c1ccc(Cl)cc1 (configuration not stated),Active

# Tested on: not listed separately
# Assay: Induction of aggregation of compound at 30 uM by nephalometric method
# Conditions: not given
row,SMILES,Activity
1,Cc1onc(-c2ccccc2)c1C(=O)N(C1=NC(C)CS1)c1ccc(Cl)cc1 (configuration not stated),Active

# Target: T1, GATA4/NKX2-5 (Rattus norvegicus)
# Assay: Activation of GATA4/NKX2-5 interaction in neonatal rat ventricular cardiomyocytes assessed as increase in endothelin-1 induced mRNA level of BNP at 20 uM preincubated for 1 hr followed by endothelin-1 addition measured after 23 hrs by real-time PCR analysis relative to control
# Conditions: not given
# Method in brief: as §1
row,SMILES,fold change (FC)
1,Cc1onc(-c2ccccc2)c1C(=O)N(C1=NC(C)CS1)c1ccc(Cl)cc1 (configuration not stated),2.1

# Target: T1, GATA4/NKX2-5 (Rattus norvegicus)
# Assay: Activation of GATA4/NKX2-5 interaction in neonatal rat ventricular cardiomyocytes assessed as increase in basal mRNA level of ANP at 20 uM after 24 hrs by real-time PCR analysis relative to control
# Conditions: not given
# Method in brief: as §1
row,SMILES,fold change (FC)
1,Cc1onc(-c2ccccc2)c1C(=O)N(C1=NC(C)CS1)c1ccc(Cl)cc1 (configuration not stated),4.6

# Target: T1, GATA4/NKX2-5 (Rattus norvegicus)
# Assay: Inhibition of GATA4/NKX2-5 interaction in neonatal rat ventricular cardiomyocytes assessed as decrease in endothelin-1 induced mRNA level of ANP at 20 uM preincubated for 1 hr followed by endothelin-1 addition measured after 23 hrs by real-time PCR analysis
# Conditions: not given
# Method in brief: as §1
row,SMILES,inhibition
1,Cc1onc(-c2ccccc2)c1C(=O)Nc1ccc(C#N)c(Cl)c1,Active
2,Cc1onc(-c2ccccc2)c1C(=O)Nc1ccc(OC(F)(F)F)cc1,Active
3,Cc1onc(-c2ccccc2)c1C(=O)Nc1ccc(OC(C)C)cc1,Active
4,CC(C)COC(=O)c1ccc(NC(=O)c2cccs2)cc1,Active

# Target: T2, GATA4/NKX2-5 (Mus musculus)
# Assay: Inhibition of mouse GATA4/NKX2-5 transcriptional synergy expressed in African green monkey COS-1 cells at 20 uM measured after 30 hrs by dual luciferase reporter gene assay
# Assay type: cell-based
# Conditions: 5 uM, in the assay text read “5 uM” for “20 uM”
# Method in brief: as §2
row,SMILES,inhibition
1,CCOc1ccc(/C=C2\SC(=O)N(CC)C2=O)cc1,Active

# Tested on: not listed separately
# Assay: Induction of necrosis in neonatal rat ventricular cardiomyocytes assessed as release of adenylate kinase at 50 uM measured after 24 hrs by bioluminescence assay
# Assay type: cell-based
# Conditions: cardiac muscle cell
# Method in brief: (§3)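 Neonatal rat cardiomyocytes treated 24 h at 50 μM; adenylate kinase released into medium measured by ToxiLight bioluminescence on a luminometer; relative to vehicle, mean ± SD, n = 3.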
row,SMILES,Activity
1,Cc1onc(-c2ccccc2)c1C(=O)N(C1=NC(C)CS1)c1ccc(Cl)cc1 (configuration not stated),Non-Toxic

# Tested on: not listed separately
# Assay: Induction of aggregation of compounds at 100 uM by nephalometric method
# Conditions: not given
row,SMILES,Activity
1,Cc1onc(-c2ccccc2)c1C(=O)N(C1=NC(C)CS1)c1ccc(Cl)cc1 (configuration not stated),Active

# Tested on: not listed separately
# Assay: Induction of apoptosis in endothelin-1 induced neonatal rat ventricular cardiomyocytes at 50 uM measured after 24 hrs by TUNEL assay
# Assay type: cell-based
# Conditions: cardiac muscle cell
# Method in brief: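 Neonatal rat cardiomyocytes on 8-well chamber slides treated 24 h at 50 μM; apoptotic cells detected by TUNEL with peroxidase in situ kit.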
row,SMILES,Activity
1,Cc1onc(-c2ccccc2)c1C(=O)N(C1=NC(C)CS1)c1ccc(Cl)cc1 (configuration not stated),Non-Toxic

# Tested on: not listed separately
# Assay: Induction of necrosis in endothelin-1 induced neonatal rat ventricular cardiomyocytes assessed as release of adenylate kinase at 50 uM measured after 24 hrs by bioluminescence assay
# Assay type: cell-based
# Conditions: cardiac muscle cell
# Method in brief: as §3
row,SMILES,Activity
1,Cc1onc(-c2ccccc2)c1C(=O)N(C1=NC(C)CS1)c1ccc(Cl)cc1 (configuration not stated),Non-Toxic

# Target: GATA4/NKX2-5 (Mus musculus, UniProt P42582+Q08369)
# Assay: Inhibition of mouse GATA4/NKX2-5 transcriptional synergy expressed in African green monkey COS-1 cells measured after 30 hrs by dual luciferase reporter gene assay
# Assay type: cell-based
# Conditions: not given
# Method in brief: as §2
# Sequence of GATA4/NKX2-5 (Q08369 whole entry): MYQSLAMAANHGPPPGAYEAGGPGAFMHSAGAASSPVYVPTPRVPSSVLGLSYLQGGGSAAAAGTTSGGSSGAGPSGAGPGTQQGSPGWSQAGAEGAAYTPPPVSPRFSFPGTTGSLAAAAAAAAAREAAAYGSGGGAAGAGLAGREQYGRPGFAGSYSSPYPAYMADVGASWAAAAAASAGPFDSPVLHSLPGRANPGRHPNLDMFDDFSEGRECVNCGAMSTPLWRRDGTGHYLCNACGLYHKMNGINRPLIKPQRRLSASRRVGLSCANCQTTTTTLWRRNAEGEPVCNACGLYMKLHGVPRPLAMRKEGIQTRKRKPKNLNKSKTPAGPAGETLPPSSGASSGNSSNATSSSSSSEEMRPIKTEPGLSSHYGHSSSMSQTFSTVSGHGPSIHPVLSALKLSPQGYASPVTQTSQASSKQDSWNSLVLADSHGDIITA
# Sequence of GATA4/NKX2-5 (P42582 whole entry): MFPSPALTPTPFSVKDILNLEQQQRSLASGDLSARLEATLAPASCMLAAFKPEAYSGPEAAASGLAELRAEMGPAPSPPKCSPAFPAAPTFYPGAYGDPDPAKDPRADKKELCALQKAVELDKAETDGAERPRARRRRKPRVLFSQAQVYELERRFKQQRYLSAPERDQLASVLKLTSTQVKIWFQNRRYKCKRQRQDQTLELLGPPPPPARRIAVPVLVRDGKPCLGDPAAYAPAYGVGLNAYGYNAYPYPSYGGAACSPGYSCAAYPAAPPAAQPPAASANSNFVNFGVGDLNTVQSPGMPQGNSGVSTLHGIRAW
row,SMILES,IC50 [µM]
1,O=C1NC(=O)/C(=C/c2cccc([N+](=O)[O-])c2)S1,20
2,COc1cccc(/C=N/n2c(S)nnc2-c2ccccc2)c1,> 50
3,CC(C)CCN1C(=O)S/C(=C\c2ccc(N(C)C)cc2)C1=O,10
4,O=c1cc(-c2ccc(O)c(O)c2)oc2cc(O)cc(O)c12 [LUTEOLIN],22
5,CCC(C)c1ccc(NC(=O)c2c(-c3ccccc3)noc2C)cc1 (configuration not stated),32
6,O=C(O)/C(=C/c1ccccc1)c1c(F)c(F)c(F)c(F)c1F,50
7,Cc1onc(-c2ccccc2)c1C(=O)Nc1ccc(S(=O)(=O)Nc2ncccn2)cc1,28
8,CC(C)CNC(=O)c1ccc(NC(=O)C2CCCCC2)cc1,> 50
9,CCc1ccc(/C=C2\SC(=O)NC2=O)cc1,21
10,CCOc1ccc(/C=N/n2c(SC)nnc2-c2ccccc2)cc1OCC,30
11,CCCC(=O)Nc1ccc(C(=O)NCC(C)C)cc1,> 50
12,Cc1onc(-c2ccccc2)c1C(=O)Nc1cccc(S(=O)(=O)NCc2ccco2)c1,20
13,Cc1onc(-c2ccccc2)c1C(=O)Nc1ccc(C#N)c(Cl)c1,16
14,Cc1onc(-c2ccccc2)c1C(=O)Nc1cccc(S(=O)(=O)N2CCCC2)c1,33
15,CCOc1ccc(NC(=O)c2c(-c3ccccc3)noc2C)cc1,20
16,Cc1onc(-c2ccccc2)c1C(=O)Nc1ccc(C(C)C)cc1,16
17,Sc1nnc(-c2ccccc2)n1/N=C/c1cccc(Oc2ccccc2)c1,13
18,COc1cccc(C(=O)Nc2ccc(C(=O)NCC(C)C)cc2)c1,> 50
19,COc1ccc(/C=N/n2c(SC)nnc2-c2ccccc2)cc1C,24
20,CCN(CC)S(=O)(=O)c1cccc(NC(=O)c2c(-c3ccccc3)noc2C)c1,> 50
21,CC(C)CNC(=O)c1ccc(NC(=O)C(F)(F)F)cc1,42
22,CN(C)c1ccc(/C=N/n2c(S)nnc2-c2ccncc2)cc1,7
23,CCOc1ccc(/C=C2\SC(=O)N(CC)C2=O)cc1,5
24,Cc1onc(-c2ccccc2)c1C(=O)Nc1ccc(N2CCCCC2)cc1,> 50
25,Cc1onc(-c2ccccc2)c1C(=O)Nc1ccc(C(C)(C)C)cc1,18
26,Cc1onc(-c2ccccc2)c1C(=O)Nc1ccc(-n2cnnn2)cc1,> 50

row,SMILES,IC50 [µM]
1,COc1cccc(/C=N/n2c(S)nnc2-c2ccccc2)c1OC,8
2,Cc1onc(-c2ccccc2Cl)c1C(=O)Nc1ccc(N2CCOCC2)cc1,38
3,CCOc1ccc(/C=N/n2c(S)nnc2C2CCCCC2)cc1,7
4,CCOc1ccccc1/C=N/n1c(S)nnc1-c1ccccc1,8
5,CCCCOc1ccc(/C=N/n2c(S)nnc2CC)cc1,> 50
6,CC(C)COC(=O)c1ccc(NC(=O)CCC(=O)O)cc1,37
7,Sc1nnc(-c2ccccc2)n1/N=C/c1ccc(OC2CCCC2)cc1,37
8,CCCOc1ccc(NC(=O)c2c(-c3ccccc3)noc2C)cc1,> 50
9,CC(C)c1ccc(/C=N/n2c(S)nnc2-c2cccnc2)cc1,> 50
10,CC(C)CNC(=O)c1ccc(NC(=O)C2CCCO2)cc1 (configuration not stated),> 50
11,Cc1cccc(/C=N/n2c(S)nnc2-c2ccccc2)c1,> 50
12,Cc1onc(-c2ccccc2)c1C(=O)Nc1ccc(Oc2ccccc2)cc1,> 50
13,Cc1onc(-c2ccccc2)c1C(=O)Nc1ccc(Sc2nccn2C)cc1,> 50
14,C=CCc1cccc(/C=N/n2c(S)nnc2-c2ccccc2)c1O,20
15,Cc1onc(-c2ccccc2Cl)c1C(=O)Nc1ccc(C(C)(C)C)cc1,22
16,CC(C)(C)c1ccc(/C=N/n2c(S)nnc2-c2cccnc2)cc1,30
17,Cc1onc(-c2ccccc2)c1C(=O)Nc1ccc(-c2nnc3n2CCCCC3)cc1,20
18,COc1ccc(/C=N/n2c(S)nnc2C2CCCCC2)cc1OCc1ccccc1,10
19,Cc1onc(-c2ccccc2)c1C(=O)Nc1ccc(N2CCOCC2)cc1,> 50
20,COc1ccc(/C=N/n2c(S)nnc2-c2ccccc2)cc1C,11
21,Cc1onc(-c2ccccc2)c1C(=O)Nc1ccc(C(=O)OC(C)C)cc1,20
22,O=c1cc(-c2ccc(O)cc2)oc2cc(O)cc(O)c12 [APIGENIN],24
23,Cc1onc(-c2ccccc2)c1C(=O)Nc1cccc(C(=O)NC2CC2)c1,20
24,CCOc1ccc(/C=C2\SC(=O)N(CC)C2=O)cc1OCC,26
25,CCNc1ccc(NC(=O)c2c(-c3ccccc3)noc2CO)cc1,> 50
26,Cc1onc(-c2ccccc2)c1C(=O)Nc1ccc(OC(F)(F)F)cc1,11

row,SMILES,IC50 [µM]
1,Cc1onc(-c2ccccc2)c1C(=O)Nc1ccc(S(=O)(=O)N2CCOCC2)cc1,> 50
2,Cc1onc(-c2ccccc2)c1C(=O)Nc1ccc2c(c1)OC1(CCCC1)O2,23
3,CCCOC(=O)c1ccc(NC(=O)c2c(-c3ccccc3)noc2C)cc1,> 50
4,CCC(CC)C(=O)Nc1ccc(C(=O)NCC(C)C)cc1,> 50
5,CC(C)CNC(=O)c1ccc(NC(=O)C2CC2)cc1,23
6,CCN(CC)S(=O)(=O)c1cc(NC(=O)c2c(-c3ccccc3)noc2C)ccc1C,> 50
7,CC(C)(C)c1ccc(/C=N/n2c(S)nnc2-c2ccncc2)cc1,7
8,Fc1cccc(/C=N/n2c(S)nnc2-c2ccccc2)c1,> 50
9,Cc1onc(-c2ccccc2)c1C(=O)Nc1ccc(OC(C)C)cc1,13
10,CCN(CC)c1ccc(/C=N/n2c(S)nnc2-c2ccccc2)c(OC)c1,> 50
11,COc1cccc(/C=N/n2c(SC)nnc2-c2ccccc2)c1OC,> 50
12,CCN(CC)c1ccc(/C=N/n2c(S)nnc2C2CCCCC2)cc1,6
13,CC(C)COC(=O)c1ccc(NC(=O)c2cccs2)cc1,9
14,CC(C)CNC(=O)c1ccc(NC(=O)c2cccs2)cc1,> 50
15,Cc1onc(-c2ccccc2)c1C(=O)Nc1ccc2c(c1)CCC2,17
16,CCC(C)c1ccc(NC(=O)c2c(-c3ccccc3Cl)noc2C)cc1 (configuration not stated),20
17,CC(C)COC(=O)c1ccc(NC(=O)COc2ccccc2Cl)cc1,> 50
18,Cc1onc(-c2ccccc2)c1C(=O)Nc1cccc(S(=O)(=O)NC2=NC=CC2)c1,28
19,CC(C)CNC(=O)c1ccc(NC(=O)c2ccccc2)cc1,> 50
20,CCN1C(=O)S/C(=C\c2ccc(N3CCCC3)c(F)c2)C1=O,8
21,CCN(CC)c1ccc(/C=N/n2c(S)nnc2-c2ccc(OC)cc2)cc1,19
22,Cc1nc(-c2ccc(NC(=O)c3c(-c4ccccc4)noc3C)cc2)cs1,> 50
23,c1ccc(-c2nonc2-c2ccccc2)cc1,50
24,Cc1ccc(C(=O)Nc2ccc(C(=O)OCC(C)C)cc2)cc1C,> 50

# Target: T1, GATA4/NKX2-5 (Rattus norvegicus)
# Assay: Inhibition of GATA4/NKX2-5 interaction in neonatal rat ventricular cardiomyocytes assessed as decrease in endothelin-1 induced mRNA level of BNP at 20 uM preincubated for 1 hr followed by endothelin-1 addition measured after 23 hrs by real-time PCR analysis
# Conditions: not given
# Method in brief: as §1
row,SMILES,inhibition
1,Cc1onc(-c2ccccc2)c1C(=O)Nc1ccc(OC(F)(F)F)cc1,Active
